{"source": "ChEMBL document CHEMBL3808291", "about": "“Bifunctional Peptide-Based Opioid Agonist-Nociceptin Antagonist Ligands for Dual Treatment of Acute and Neuropathic Pain” (J Med Chem, 2016)", "key": {"Rattus norvegicus [1]": {"tested_on": "Rattus norvegicus", "assay": "Induction of respiratory depression in Sprague-Dawley rat at 6 nmol/kg, iv after 5 to 120 mins by plethysmography method", "type": "organism-based", "conditions": "in vivo", "procedure,_shortened": "(§1)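 Male Sprague–Dawley rats (250–350 g) with implanted catheter and intraperitoneal temperature transmitter, dosed iv at T0; 0.9% NaCl as control; N = 6/group. Whole-body barometric plethysmography, ~60 s records at −30, −15, −5, 5–120 min.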"}, "Mus musculus [2]": {"tested_on": "Mus musculus", "assay": "Neurotoxicity in intrathecally dosed albino Swiss CD1 IGS mouse assessed as motor impairment measured after 15 to 120 mins post dose by rotarod test", "type": "toxicity, organism-based", "conditions": "in vivo, icv_or_intrathecal", "procedure,_shortened": "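Intrathecal dosing (water for injection, 5 µL) to male CD-1 mice. After three training sessions, mice placed on accelerating rod (2 to 40 rpm over 300 s cutoff); tested 15 and 120 min after injection.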"}, "Rattus norvegicus [3]": {"tested_on": "Rattus norvegicus", "assay": "Reduction in expiratory time in Sprague-Dawley rat at 6 nmol/kg, iv after 5 to 120 mins by plethysmography method", "type": "organism-based", "conditions": "in vivo", "procedure,_shortened": "as §1"}, "Mus musculus [4]": {"tested_on": "Mus musculus", "assay": "Antiallodynic activity in albino Swiss CD1 IGS mouse model of chronic constriction injury-induced neuropathic pain assessed as increase in mechanical threshold for paw withdrawal at 0.0005 nmol, it administered on day 7 to 16 after CCI surgery measured 180 mins post dose by Von Frey test", "type": "functional, organism-based", "procedure,_shortened": "(§2)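 Male CD-1 mice (30–35 g). CCI: sciatic constriction injury, tested on days 7–16 after surgery. STZ diabetes: single ip streptozocin 200 mg/kg; mice with glucose >300 mg/dL included, tested on day 10. Drug in water for injection, given it (5 µL, L5–L6 lumbar puncture) to conscious mice. von Frey (cutoff 6 g) or cold plate (2 °C, 30 s cutoff, paw lift) at 30, 90, 180 min; 6–8 mice/group.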"}, "Mus musculus [5]": {"tested_on": "Mus musculus", "assay": "Antihyperalgesic activity in albino Swiss CD1 IGS mouse model of chronic constriction injury-induced neuropathic pain assessed as increase in paw withdrawal latency at 0.0005 nmol, it administered on day 7 to 16 after CCI surgery measured 180 mins post dose by cold plate test", "type": "functional, organism-based", "procedure,_shortened": "as §2"}, "Mus musculus [6]": {"tested_on": "Mus musculus", "assay": "Antinociceptive activity in C57BL6 mouse model of acute pain assessed as increase in withdrawal latency from radiant heat source at 61 to 196 nmol/kg, po measured after 5 to 120 mins by tail flick assay relative to control", "type": "functional", "procedure,_shortened": "(§3)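 Male C57BL6 mice (20–25 g); compound or saline given iv into tail vein (po also tested). Radiant heat on ventral tail, latency to withdrawal/shaking recorded at baseline and 5, 15, 30, 60, 120 min (later points also reported); normalized as %MPE; 8–10 mice per group.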"}, "Mus musculus [7]": {"tested_on": "Mus musculus", "assay": "Antiallodynic activity in albino Swiss CD1 IGS mouse model of streptozocin-induced type1 diabetic neuropathic pain assessed as increase in mechanical threshold for paw withdrawal at 0.005 nmol, it administered on day 10 after STZ injection measured at 180 mins post dose by Von Frey test", "type": "functional, organism-based", "procedure,_shortened": "as §2"}, "Rattus norvegicus [8]": {"tested_on": "Rattus norvegicus", "assay": "Reduction in tidal volume in Sprague-Dawley rat at 6 nmol/kg, iv after 5 to 120 mins by plethysmography method", "type": "organism-based", "conditions": "in vivo", "procedure,_shortened": "as §1"}, "[9]": {"assay": "Passive permeability of compound at 500 uM after 4 hrs by BBB-PAMPA", "type": "ADME", "conditions": "read-out: permeability", "procedure,_shortened": "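BBB-PAMPA with porcine brain polar lipids; compound at 500 µM in donor compartment in system solution containing 20% 1-propanol; 4 h at room temperature in humidified box, 25 µm unstirred water layer. Quantified by RP-HPLC, identity by MALDI-TOF; effective permeability and % transport calculated.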"}, "Mus musculus [10]": {"tested_on": "Mus musculus", "assay": "Antiallodynic activity in albino Swiss CD1 IGS mouse model of streptozocin-induced type1 diabetic neuropathic pain assessed as increase in mechanical threshold for paw withdrawal at 0.005 nmol, it administered on day 10 after STZ injection measured at 30 mins post dose by Von Frey test", "type": "functional, organism-based", "procedure,_shortened": "as §2"}, "Mus musculus [11]": {"tested_on": "Mus musculus", "assay": "Antinociceptive activity in C57BL6 mouse model of acute pain assessed as increase in withdrawal latency from radiant heat source at 31 to 61 nmol/kg, iv measured after 180 to 240 mins by tail flick assay relative to control", "type": "functional", "procedure,_shortened": "as §3"}, "Mus musculus [12]": {"tested_on": "Mus musculus", "assay": "Antihyperalgesic activity in albino Swiss CD1 IGS mouse model of streptozocin-induced type1 diabetic neuropathic pain assessed as increase in paw withdrawal latency at 0.005 nmol, it administered on day 10 after STZ injection measured at 180 mins post dose by […]", "type": "functional, organism-based", "procedure,_shortened": "as §2"}}, "note": "Calls of active or inactive are those of the source. Numbered stars: 1 amine (or outer) side, 2 acyl side, 3 side chain; on linkers, the order of the positions; unused ones are H or OH. Square brackets hold non-standard residues; d marks the D form. Peptide text beside a SMILES is read from it. X1 = O=C1[C@@H](N[*:1])Cc2ccccc2CN1CCC(=O)[*:2]; Dmt = Cc1cc(O)cc(C)c1C[C@H](N)C(=O)O", "data": [{"smiles": "CC[C@H](C)[C@H](NC(=O)[C@H](CCCNC(=N)N)NC(=O)[C@H](Cc1ccc(O)cc1)NC(=O)[C@H](Cc1ccc(O)cc1)NC(=O)[C@H](CCCNC(=N)N)NC(=O)CCN1Cc2ccccc2C[C@H](NC(=O)[C@@H](CCCNC(=N)N)NC(=O)[C@@H](N)Cc2c(C)cc(O)cc2C)C1=O)C(=O)N[C@@H](CCCCN)C(N)=O", "note": "(H-[Dmt][dR][X1]RYYRIK-NH2)", "values": [{"measurement": "Activity", "setting": "Rattus norvegicus [1]", "result": "Non-toxic"}, {"measurement": "Activity", "setting": "Mus musculus [2]", "result": "Non-toxic"}, {"measurement": "Activity", "setting": "Rattus norvegicus [3]", "result": "Non-toxic"}, {"measurement": "Activity", "setting": "Mus musculus [4]", "result": "Active"}, {"measurement": "Activity", "setting": "Mus musculus [5]", "result": "Active"}, {"measurement": "MPE", "setting": "Mus musculus [6]", "result": "<5", "unit": "%"}, {"measurement": "Activity", "setting": "Mus musculus [7]", "result": "inactive"}, {"measurement": "Activity", "setting": "Rattus norvegicus [8]", "result": "Non-toxic"}, {"measurement": "Papp at 4 h, 500 µM", "setting": "[9]", "result": 0.11, "unit": "×10⁻⁶ cm/s"}, {"measurement": "Activity", "setting": "Mus musculus [10]", "result": "Active"}, {"measurement": "MPE", "setting": "Mus musculus [11]", "result": 100, "unit": "%"}, {"measurement": "Activity", "setting": "Mus musculus [12]", "result": "Active"}]}]}
